Blank lines part the entries; values can stand above or below the compound they belong to.
Legend:
Bacteria [1] = assay: Inhibition of bacterial IMP1 at 10 uM using CENTA as substrate by UV/Vis multi-plate spectrophotometric method relative to control
Bacteria [2] = assay: Competitive inhibition of bacterial IMP1 using CENTA as substrate by UV/Vis multi-plate spectrophotometric method
Bacteria [3] = assay: Uncompetitive inhibition of bacterial IMP1 using CENTA as substrate by UV/Vis multi-plate spectrophotometric method
[4] = Drug metabolism assessed as bacterial IMP1-mediated N-(1-Benzyl-3-cyano-4,5-diphenyl-1H-pyrrol-2-yl)benzamide formation by ESI-MS method; format: ADME; details: bacteria
[5] = target: Metallo-beta-lactamase type 2 (Aeromonas hydrophila) (UniProt P26918); assay: Competitive inhibition of Aeromonas hydrophila recombinant CphA expressed in Escherichia coli BL21(DE3) using meropenem as substrate by UV/Vis multi-plate spectrophotometric method
[6] = target: Metallo-beta-lactamase type 2 (Aeromonas hydrophila) (UniProt P26918); assay: Uncompetitive inhibition of Aeromonas hydrophila recombinant CphA expressed in Escherichia coli BL21(DE3) using meropenem as substrate by UV/Vis multi-plate spectrophotometric method
[7] = target: T1, Metallo-beta-lactamase AIM-1 (Pseudomonas aeruginosa) (UniProt B5DCA0); assay: Competitive inhibition of Pseudomonas aeruginosa recombinant AIM1 expressed in Escherichia coli BL21(DE3) using cefuroxime as substrate by UV/Vis multi-plate spectrophotometric method
T1 sequence (whole entry): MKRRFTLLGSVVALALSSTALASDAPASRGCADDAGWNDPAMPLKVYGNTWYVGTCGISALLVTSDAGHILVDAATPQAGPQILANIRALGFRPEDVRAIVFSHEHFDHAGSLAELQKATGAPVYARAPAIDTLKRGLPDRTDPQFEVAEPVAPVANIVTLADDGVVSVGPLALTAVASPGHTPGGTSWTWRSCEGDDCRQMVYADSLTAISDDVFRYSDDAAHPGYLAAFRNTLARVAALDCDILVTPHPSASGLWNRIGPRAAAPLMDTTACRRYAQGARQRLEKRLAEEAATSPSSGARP

[8] = target: T1, Metallo-beta-lactamase AIM-1 (Pseudomonas aeruginosa); assay: Uncompetitive inhibition of Pseudomonas aeruginosa recombinant AIM1 expressed in Escherichia coli BL21(DE3) using cefuroxime as substrate by UV/Vis multi-plate spectrophotometric method
[9] = target: T1, Metallo-beta-lactamase AIM-1 (Pseudomonas aeruginosa); assay: Inhibition of Pseudomonas aeruginosa AIM1 expressed in Escherichia coli BL21(DE3) assessed as decrease in meropenem MIC at 30 uM after overnight incubation relative to control
In short: (§1)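 Meropenem MICs (µg/mL) measured for E. coli BL21 cultures expressing IMP-1, CphA or AIM-1. Each strain was tested with no inhibitor (blank) and with the test compound at 30 µM. Change in sensitivity is expressed as the reduction of the meropenem MIC relative to the blank.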

[10] = target: Metallo-beta-lactamase type 2 (Aeromonas hydrophila) (UniProt P26918); assay: Inhibition of Aeromonas hydrophila CphA expressed in Escherichia coli BL21(DE3) assessed as decrease in meropenem MIC at 30 uM after overnight incubation relative to control; in short: as §1
Bacteria [11] = assay: Inhibition of bacterial IMP1 expressed in Escherichia coli BL21(DE3) assessed as decrease in meropenem MIC at 30 uM after overnight incubation relative to control; in short: as §1
Escherichia coli [12] = assay: Growth inhibition of Escherichia coli BL21(DE3) expressing Pseudomonas aeruginosa AIM1; format: organism-based; details: in vivo
Escherichia coli [13] = assay: Growth inhibition of Escherichia coli BL21(DE3) expressing Aeromonas hydrophila CphA; format: organism-based; details: in vivo
Escherichia coli [14] = assay: Growth inhibition of Escherichia coli BL21(DE3) expressing bacterial IMP1; format: organism-based; details: in vivo
Bacteria [15] = assay: Inhibition of bacterial IMP1 expressed in Escherichia coli BL21(DE3) assessed as potentiation of meropenem-mediated antibacterial activity by measuring meropenem MIC at 30 uM after overnight incubation (reference value: 1 ug/ml); in short: as §1
[16] = target: Metallo-beta-lactamase type 2 (Aeromonas hydrophila) (UniProt P26918); assay: Inhibition of Aeromonas hydrophila CphA expressed in Escherichia coli BL21(DE3) assessed as potentiation of meropenem-mediated antibacterial activity by measuring meropenem MIC at 30 uM after overnight incubation (reference value: 1 ug/ml); in short: as §1
[17] = target: T1, Metallo-beta-lactamase AIM-1 (Pseudomonas aeruginosa); assay: Inhibition of Pseudomonas aeruginosa recombinant AIM1 expressed in Escherichia coli BL21(DE3) assessed as potentiation of meropenem-mediated antibacterial activity by measuring meropenem MIC at 30 uM after overnight incubation (reference value: 2 ug/ml); in short: as §1

Sequence of Metallo-beta-lactamase type 2 (Aeromonas hydrophila) (P26918 whole entry): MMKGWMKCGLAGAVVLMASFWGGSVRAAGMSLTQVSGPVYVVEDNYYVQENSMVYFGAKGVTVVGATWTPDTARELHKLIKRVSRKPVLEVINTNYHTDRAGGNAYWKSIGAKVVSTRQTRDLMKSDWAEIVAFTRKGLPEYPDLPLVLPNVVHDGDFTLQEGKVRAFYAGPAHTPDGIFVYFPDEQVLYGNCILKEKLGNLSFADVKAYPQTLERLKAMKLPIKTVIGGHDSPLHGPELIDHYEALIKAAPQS

- inhibition (Bacteria [1]): 17.1%
SMILES: CCCC(=O)N(C(=O)CCC)c1c(C#N)c(-c2ccccc2)c(-c2ccccc2)n1Cc1ccccc1

- inhibition (Bacteria [1]): 50.9%
- Kic (Bacteria [2]): 10.7 µM
- Kiuc (Bacteria [3]): 4.3 µM
- Kic [5]: 11 µM
- Kiuc [6]: 9 µM
- Kic [7]: 1.6 µM
- Kiuc [8]: 13 µM
- fold change (FC) [9]: 20
- fold change (FC) [10]: 40
- fold change (FC) (Bacteria [11]): 20
SMILES: N#Cc1c(-c2ccccc2)c(-c2ccccc2)n(Cc2ccccc2)c1NC(=O)c1ccccc1
- growth inhibition (GI) (Escherichia coli [12]): Non-Toxic
- growth inhibition (GI) (Escherichia coli [13]): Non-Toxic
- growth inhibition (GI) (Escherichia coli [14]): Non-Toxic

- inhibition (Bacteria [1]): 23.3%
SMILES: N#Cc1c(-c2ccccc2)c(-c2ccccc2)n(Cc2ccccc2)c1NC(=O)C1CCCCC1

- inhibition (Bacteria [1]): 18.6%
SMILES: CC(=O)N(C(C)=O)c1c(C#N)c(-c2ccccc2)c(-c2ccccc2)n1Cc1ccccc1

- inhibition (Bacteria [1]): 21%
SMILES: CCCC(=O)Nc1c(C#N)c(-c2ccccc2)c(-c2ccccc2)n1Cc1ccccc1

- inhibition (Bacteria [1]): 16.1%
SMILES: CC(=O)Nc1c(C#N)c(-c2ccccc2)c(-c2ccccc2)n1Cc1ccccc1

- inhibition (Bacteria [1]): 32.3%
- Kic (Bacteria [2]): 20.2 µM
- Kiuc (Bacteria [3]): 7.8 µM
SMILES: Cc1cc(C)cc(C(=O)Nc2c(C#N)c(-c3ccccc3)c(-c3ccccc3)n2Cc2ccccc2)c1

- inhibition (Bacteria [1]): 26%
- Kic (Bacteria [2]): 21 µM
- Kic [5]: 52 µM
- Kiuc [6]: 5.5 µM
- Kic [7]: 2.2 µM
- Kiuc [8]: 12.5 µM
- MIC (Bacteria [15]): 0.5 µg/mL
- MIC [16]: 0.047 µg/mL
- MIC [17]: 0.25 µg/mL
SMILES: N#Cc1c(-c2ccccc2)c(-c2ccccc2)n(Cc2ccccc2)c1N
- growth inhibition (GI) (Escherichia coli [12]): Non-Toxic
- growth inhibition (GI) (Escherichia coli [13]): Non-Toxic
- growth inhibition (GI) (Escherichia coli [14]): Non-Toxic

- inhibition (Bacteria [1]): 8.2%
SMILES: CCCCCCCCCCCCCC(=O)Nc1c(C#N)c(-c2ccccc2)c(-c2ccccc2)n1Cc1ccccc1

Further lines, the compound ahead of its results:

SMILES: N#Cc1c(-c2ccccc2)c(-c2ccccc2)n(Cc2ccccc2)c1N1C(=O)c2ccccc2C1=O
- inhibition (Bacteria [1]): 20.3%

SMILES: Cc1cc(C)cc(C(=O)N(C(=O)c2cc(C)cc(C)c2)c2c(C#N)c(-c3ccccc3)c(-c3ccccc3)n2Cc2ccccc2)c1
- inhibition (Bacteria [1]): 13.3%

SMILES: N#Cc1c(-c2ccccc2)c(-c2ccccc2)n(Cc2ccccc2)c1N(C(=O)c1ccccc1)C(=O)c1ccccc1
- inhibition (Bacteria [1]): 48%
- Kic (Bacteria [2]): 468 µM
- Kiuc (Bacteria [3]): 55 µM
- Drug metabolism [4]: Metabolite_Notdetected

SMILES: CCCCCCCCCCCCCC(=O)N(C(=O)CCCCCCCCCCCCC)c1c(C#N)c(-c2ccccc2)c(-c2ccccc2)n1Cc1ccccc1
- inhibition (Bacteria [1]): 14.3%

SMILES: N#Cc1c(-c2ccccc2)c(-c2ccccc2)n(CCc2ccccc2)c1N
- inhibition (Bacteria [1]): 4.8%

SMILES: N#Cc1c(-c2ccccc2)c(-c2ccccc2)n(Cc2ccccc2)c1NC(=O)c1cccc([N+](=O)[O-])c1
- inhibition (Bacteria [1]): 48.7%
- Kic (Bacteria [2]): 23.7 µM
- Kiuc (Bacteria [3]): 3.3 µM

SMILES: N#Cc1c(N)[nH]c(-c2ccccc2)c1-c1ccccc1
- inhibition (Bacteria [1]): 12%

SMILES: COc1ccc(Cn2c(N)c(C#N)c(-c3ccccc3)c2-c2ccccc2)cc1
- inhibition (Bacteria [1]): 20.1%

SMILES: N#Cc1c(-c2ccco2)c(-c2ccco2)n(Cc2ccccc2)c1N
- inhibition (Bacteria [1]): 23.2%

SMILES: N#Cc1c(-c2ccccc2)c(-c2ccccc2)n(Cc2ccccc2)c1NC(=O)c1ccc([N+](=O)[O-])cc1
- inhibition (Bacteria [1]): 36.9%
- Kic (Bacteria [2]): 1.24 µM
- Kic [7]: 10.9 µM
- Kiuc [8]: 47 µM
- MIC (Bacteria [15]): 0.25 µg/mL
- MIC [16]: 0.75 µg/mL
- MIC [17]: 0.5 µg/mL
- growth inhibition (GI) (Escherichia coli [12]): Non-Toxic
- growth inhibition (GI) (Escherichia coli [13]): Non-Toxic
- growth inhibition (GI) (Escherichia coli [14]): Non-Toxic

SMILES: N#Cc1c(-c2ccccc2)c(-c2ccccc2)n(CCCCc2ccccc2)c1N
- inhibition (Bacteria [1]): 8.7%

SMILES: N#Cc1c(-c2ccccc2)c(-c2ccccc2)n(Cc2ccccc2)c1N(C(=O)c1ccc([N+](=O)[O-])cc1)C(=O)c1ccc([N+](=O)[O-])cc1
- inhibition (Bacteria [1]): 20.2%

SMILES: N#Cc1c(-c2ccccc2)c(-c2ccccc2)n(-c2ccccc2)c1N
- inhibition (Bacteria [1]): 0%

SMILES: Nc1c(-c2nnn[nH]2)c(-c2ccccc2)c(-c2ccccc2)n1Cc1ccccc1
- inhibition (Bacteria [1]): 8.7%

SMILES: Cc1c(C#N)c(N)n(Cc2ccccc2)c1C
- inhibition (Bacteria [1]): 2.3%

SMILES: N#Cc1c(-c2ccccc2)c(-c2ccccc2)n(Cc2ccccc2)c1NC(=O)c1ccc(C(=O)c2ccccc2)cc1
- inhibition (Bacteria [1]): 44.3%
- Kiuc (Bacteria [3]): 1.52 µM
- Kic [5]: 872 µM
- Kiuc [6]: 161 µM
- MIC (Bacteria [15]): 0.5 µg/mL
- MIC [16]: 0.75 µg/mL
- MIC [17]: 0.75 µg/mL
- growth inhibition (GI) (Escherichia coli [12]): Non-Toxic
- growth inhibition (GI) (Escherichia coli [13]): Non-Toxic
- growth inhibition (GI) (Escherichia coli [14]): Non-Toxic

SMILES: NC(=O)c1c(-c2ccccc2)c(-c2ccccc2)n(Cc2ccccc2)c1N
- inhibition (Bacteria [1]): 0%

SMILES: N#Cc1c(-c2ccccc2)c(-c2ccccc2)n(CCCc2ccccc2)c1N
- inhibition (Bacteria [1]): 4.1%
